# In the library only some 2.5% were active in any assay of this set; here they are far more common.
# Beta2AR agonist – human beta-2 adrenergic receptor agonism by FAP; P07550; Am2.2-beta2AR cells, FAP receptor internalization, flow cytometry; response, % (no concentration beside the values); 340,000 compounds, 0.43% hits; AID 504454;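 active means response above a set limit, near 3 SD of response in nonfluorescent compounds, cut at about 42% in these data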
# ABHD5-PLIN5 inh – blocks binding of human ABHD5 to perilipin-5; 360,000 compounds, 0.78% hits; Split G. princeps luciferase complementation, luminescence, 4 h; Q00G26+Q8WTS1; inhibition, % at 4 µM;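 active means inhibition above the mean inhibition across every tested compound plus 3 SD, cut at about 22% in these data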;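 further: 0% = DMSO only wells and the 100% control is not disclosed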
# Target sequence (Q00G26 whole entry, looked up): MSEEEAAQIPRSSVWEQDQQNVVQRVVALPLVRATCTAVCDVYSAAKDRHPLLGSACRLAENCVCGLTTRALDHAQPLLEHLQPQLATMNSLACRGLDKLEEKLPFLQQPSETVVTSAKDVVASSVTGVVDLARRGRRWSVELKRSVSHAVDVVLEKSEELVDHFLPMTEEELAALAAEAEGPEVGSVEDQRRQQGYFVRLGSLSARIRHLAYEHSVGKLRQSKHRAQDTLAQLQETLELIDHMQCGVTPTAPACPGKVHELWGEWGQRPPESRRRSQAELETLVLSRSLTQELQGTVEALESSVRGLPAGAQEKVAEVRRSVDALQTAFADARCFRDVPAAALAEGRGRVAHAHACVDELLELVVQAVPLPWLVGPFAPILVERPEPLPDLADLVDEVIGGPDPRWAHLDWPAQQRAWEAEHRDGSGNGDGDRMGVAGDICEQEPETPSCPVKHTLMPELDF
# Target sequence (Q8WTS1 whole entry, looked up): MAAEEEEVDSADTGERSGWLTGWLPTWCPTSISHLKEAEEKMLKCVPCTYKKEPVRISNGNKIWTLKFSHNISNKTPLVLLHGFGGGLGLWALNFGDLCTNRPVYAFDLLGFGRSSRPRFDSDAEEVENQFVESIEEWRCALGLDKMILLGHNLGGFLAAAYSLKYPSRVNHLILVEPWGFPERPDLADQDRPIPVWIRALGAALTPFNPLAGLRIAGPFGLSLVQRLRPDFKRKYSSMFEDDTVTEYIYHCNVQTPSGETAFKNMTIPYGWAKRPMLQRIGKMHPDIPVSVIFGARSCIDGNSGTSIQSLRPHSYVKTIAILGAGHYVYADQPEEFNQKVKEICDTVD
# Arrestin-AP2 inh – human beta-arrestin and AP2 interaction inhibition. FITC-arrestin peptide / GST-AP2 beads, flow cytometry; AP2 beta2 appendage carries R879A mutation. inhibition, % at 10 µM. 340,000 compounds, 0.31% hits;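 active means inhibition above a set limit, near 3 SD of compounds lacking own fluorescence, cut at about 54% in these data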;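 further: plate controls were DMSO wells for no effect and 5 µM unlabelled arrestin peptide for full effect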
#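 System: GST-AP2 R879A glutathione beads; medium: PBS, Tween 20 0.05%, BSA 0.1%; reagent: fluorescein-tagged arrestin peptide at 50 nM final; schedule: pre-incubation 12 min, peptide binding 1 h, room temperature; detection: flow cytometry, FL1 (488/535 nm); read-out: inhibition as reduced fluorescein signal on beads, percent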
# Rin1 Abl inh – blocks binding of human Rin1 to Abl; P00519+Q13671; TR-FRET Rin1/Abl binding, biochemical; inhibition, % at 7.35 µM; 360,000 compounds, 0.4% hits; in the data active means inhibition above about 5%, passing the limit was not always enough
# UHRF1 binding – human UHRF1 methylated DNA binding inhibitors | Q96T88 | AID 687016 | UHRF1 binding to methylated oligo, TR-FRET | inhibition, % at 4.4 µM | 370,000 compounds, 0.75% hits; in the data active means inhibition above about 21%;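 further: UHRF1 SRA domain binding a hemimethylated CpG hairpin DNA probe; 0% = median of test compound wells and 100% = reference inhibitor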
# MBD2 DNA inh – inhibitors of human MBD2 binding to methylated oligonucleotide. inhibition, % at 4.4 µM. AID 686964. TR-FRET. 370,000 compounds, 0.31% hits; in the data active means inhibition above about 13%
# Beta2AR ag CP1 – human beta-2 adrenergic receptor agonism, cherry pick. 1,100 compounds, 25% hits. shares compounds with Beta2AR agonist. AID 540358. Am2.2-beta2AR cells, FAP surface receptor, flow cytometry; stronger effect = lower value. percent response (surface receptor), % at 10 µM;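 active means surface receptor percent response at or below 58%, roughly 3 SD from nonfluorescent compounds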
# B2AR FAP counter – fluorescence artifact in beta-2AR agonist FAP counterscreen. shares compounds with Beta2AR agonist. Am2.2 cells, FAP fluorogen flow cytometry; stronger effect = lower value. calls only at 10 µM. 1,100 tested, under 10 active;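 active means percent response below a set limit in fluorescence channel 1 and below 50% in channel 8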
# Starred values were filed as active, the others as inactive; i = inactive; . = no result shown; ! = a repeat was not active.
SMILES,Beta2AR agonist,ABHD5-PLIN5 inh,Arrestin-AP2 inh,Rin1 Abl inh,UHRF1 binding,MBD2 DNA inh,Beta2AR ag CP1,B2AR FAP counter
COC(=O)[C@]12C[C@H](CC(=O)NCc3ccc(C)o3)C(=O)N(Cc3cccc4ccccc34)C1=C[C@H](C(C)C)O[C@@H]2C1CC1,.,.,.,.,2.3,-1.4,.,.
C[C@@H]1ON(C)[C@H]2C[C@H]3c4[nH]c5c(-c6ccccc6F)cccc5c4CCN3C[C@@H]12,.,.,.,.,-0.8,-2.2,.,.
COc1ccc(C(=O)CCC(=O)Nc2ccc(N3CCCCC3)cc2)cc1OC,72.3*,4.2,14.2,-2.8,-0.7,-5.6,97.7,i
Cc1ccc(Sc2ncccc2COC(=O)Nc2c(C)cccc2C)cc1,63.1*,-3.9,5.7,0.4,-2.6,5.3,118.4,i
O=C(CSCc1ccc(Cl)cc1Cl)Nc1nccs1,53.9*,1.4,-0.1,-0.8,-1.4,6.3,94.2,i
COc1ccc(/C=N/NC(=O)c2ccc(N(C)S(=O)(=O)c3ccccc3)cc2)c(OC)c1,2.4,-5.8,16.0,1.1,31.9*,4.7,.,.
O=Cc1cccc(OCc2cccc3ccccc23)c1,70.9*,-4.5,5.8,-5.3,5.0,-0.9,.,.
Cc1ccc(Cn2ccc(NC(=O)c3cc4nc(-c5ccco5)cc(C(F)(F)F)n4n3)n2)cc1,111.8*,5.8,-5.7,2.2,0.5,-2.6,7.1*,i
Fc1ccc([C@@H]2CCNC[C@H]2COc2ccc3c(c2)OCO3)cc1,44.5*!,4.2,-4.6,1.8,-2.2,1.0,93.8,i
COc1ccccc1CCC(=O)Nc1cccc(S(=O)(=O)N2CCCCCC2)c1,54.0*,2.3,4.7,-1.9,1.9,5.0,10.2*,i
Clc1ccccc1CN1CCc2sccc2C1,5.0,-5.8,8.9,-3.2,-1.6,-1.9,103.9,i
O=C(c1cc(-c2ccccc2)on1)N1CCC(Oc2cccnc2)CC1,.,.,.,.,-2.0,-0.5,.,.
COc1ccc(C2=NN(C(=O)c3cccs3)C(c3ccc(OC)cc3)C2)cc1 (centres undefined),43.5*,-2.7,1.6,2.5,4.0,5.2,43.5*,i
O=C(c1cc(C2CC2)on1)N(C1CCCCC1)C1CCOCC1,.,.,.,.,1.5,2.9,.,.
COc1ccc(C=Nn2c(-c3ccccc3F)n[nH]c2=S)cc1OCc1ccccc1,.,.,.,.,2.7,0.8,.,.
Cc1ccc(NC(=S)N(CCCN2CCCC2)Cc2cccn2Cc2ccc(Cl)cc2)cc1Cl,21.9,11.3,3.1,1.2,1.3,-1.5,.,.
CCc1nnc(NC(=O)CN2CCN(Cc3ccccc3C)CC2)s1,-5.0,-7.9,35.6,-1.2,-0.7,2.7,.,.
COc1ccc(NS(=O)(=O)c2cc(NC(=O)c3nc4nc(C)cc(C)n4n3)ccc2C)cc1,-1.9,0.7,17.1,1.6,8.5,-2.0,133.2,i
CCOC(=O)CSC1=C(C#N)C(c2ccc(C)o2)CC(=O)N1 (centres undefined),52.1*,3.3,-5.1,1.5,-1.6,-6.1,73.2,i
C[C@H]1[C@@H](OC(=O)NCCc2ccccc2)CC[C@@]23CCCN2C(=O)CCC[C@@H]13,.,.,.,.,-0.2,1.9,.,.
COC(=O)[C@]12C[C@H](CC(=O)N3CCSCC3)C(=O)N(Cc3cccc4ccccc34)C1=C[C@H](C1CCCC1)O[C@@H]2C,.,.,.,.,2.9,-4.0,.,.
Cc1ccc(C(C[N+](=O)[O-])Sc2ccc(N)cc2)cc1 (centres undefined),70.4*,5.5,26.5,-2.2,0.2,0.6,102.1,i
Cc1ccc(-c2cc3nc(C)cc(C)n3n2)cc1,-2.5,1.9,-1.6,2.1,2.5,-2.0,.,.
CCOC(=O)CSc1ccc(-c2nc3ccccc3[nH]2)cn1,45.5*,0.4,-0.9,2.1,6.7,8.6,107.2,i
Cc1noc(NS(=O)(=O)c2ccc(NC(=O)C34CC5CC(C3)CC(n3cnc(Cl)n3)(C5)C4)cc2)c1C,74.0*,-1.9,-5.5,-0.6,-2.9,-6.1,84.0,i
SMILES,Beta2AR agonist,ABHD5-PLIN5 inh,Arrestin-AP2 inh,Rin1 Abl inh,UHRF1 binding,MBD2 DNA inh,Beta2AR ag CP1,B2AR FAP counter
Brc1ccc(CSc2nnc(SCc3ccccc3)s2)cc1,.,.,.,.,-1.1,-1.1,.,.
O=C(NCc1cccnc1)O[C@H]1CC[C@@]23CCCN2C(=O)CCC[C@H]3C1,.,.,.,.,0.3,1.3,.,.
CC(C)N1CCCCC(NC(=O)c2ccc(-c3ccccc3)cc2)C1=O (centres undefined),.,.,.,.,0.3,2.1,.,.
CCCCOc1ccc(/C=C2/Sc3ccccc3C2=O)cc1,3.4,0.8,-0.5,0.4,0.9,-2.3,.,.
CN1CCc2c(sc3nc(SCC(N)=O)n(-c4ccccc4)c(=O)c23)C1,1.9,-5.9,-0.9,-2.4,1.6,-1.2,.,.
CCOC(=O)N1CCC(N2C(=O)c3ccccc3C2Nc2cc(OC)c(OC)c(OC)c2)CC1 (centres undefined),0.5,-6.2,-0.1,1.5,-0.3,-3.4,.,.
O=C(OCc1cccc(C(F)(F)F)c1)c1cc(S(=O)(=O)N2CCOCC2)ccc1F,56.5*,11.2,13.0,-2.6,-1.7,4.6,102.9,i
C=CCNC(=O)N1CCN(Cc2nc3ccccc3c(=O)[nH]2)CC1,.,.,.,.,0.5,-2.5,.,.
O=C1c2ccccc2C(=O)N1CC(O)COc1cccc2ccccc12 (centres undefined),.,10.1,.,1.7,0.1,-0.4,.,.
C=C(C)COc1ccc(-c2n[nH]c(C)c2-c2ccc(OC)cc2)c(O)c1,53.2*,-15.7,-8.5,0.7,-1.5,1.2,114.6,i
O=C(NCCc1c[nH]c2ccccc12)OCc1cn(Cc2cccc(F)c2)nn1,.,.,.,.,0.1,3.9,.,.
Cc1ccccc1OCc1nc(-c2ccc(NC(=O)c3cccs3)cc2)no1,-6.5,-5.0,7.3,-1.6,-4.7,-3.5,123.9,i
CN1C2=NC(c3ccc4ccccc4c3)CC(=O)N2/C(=C\c2ccccc2)C1c1ccccc1C(F)(F)F (centres undefined),.,.,.,.,0.6,5.6,.,.
CCCCNC(=O)C[C@H]1C[C@@]2(C(=O)OC)C(=C[C@H](C(C)(C)C)O[C@@H]2C)N(Cc2cccc3ccccc23)C1=O,.,.,.,.,-2.8,3.3,.,.
COCC(=O)N1[C@H](CO)[C@@H](c2ccc(-c3cccnc3)cc2)[C@H]1CN(C)S(=O)(=O)c1ccccc1[N+](=O)[O-],.,.,.,.,-2.9,-0.2,.,.
CCOc1ccc(C(=O)C(CCC(CN(C)C)C(=O)c2ccc(OCC)cc2)CN(C)C)cc1 (centres undefined),110.0*,48.8*,-7.1,8.0,1.4,4.9,82.3,i

# Screening results: PubChem BioAssay, several laboratories
